Experimental data: ChEMBL document CHEMBL5058577, “EUbOPEN Chemogenomics Library 2 (Multiplex)” (2022)

System: Fibroblast
Test: Multiplex assay against human fibroblast
Type: toxicity, cell-based
How it was run: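 Per cents of healthy-nucleus cells form the tubulin, mitochondrial-mass and membrane-permeability phenotype values. Live cells were stained at seeding with Hoechst33342, BioTracker Green Microtubule Cytoskeleton Dye, MitoTracker Red and Annexin V Alexa Fluor 680. After compound addition they were imaged on a CQ1 microscope at 37°C and 5% CO2, and CellPathfinder machine-learning gating split them into Hoechst high-intensity objects or normal cells, normal cells into healthy, pyknosed or fragmented nuclei, and pyknosed cells into mitotic or apoptotic.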

[1] = 12 h, 1 µM, compound concentration 1 uM, replicate 1
[2] = 12 h, 1 µM, compound concentration 1 uM, replicate 2
[3] = 12 h, 10 µM, compound concentration 10 uM, replicate 1
[4] = 12 h, 10 µM, compound concentration 10 uM, replicate 2
[5] = 24 h, 1 µM, compound concentration 1 uM, replicate 1
[6] = 24 h, 1 µM, compound concentration 1 uM, replicate 2
[7] = 24 h, 10 µM, compound concentration 10 uM, replicate 1
[8] = 24 h, 10 µM, compound concentration 10 uM, replicate 2
[9] = 48 h, 1 µM, compound concentration 1 uM, replicate 1
[10] = 48 h, 1 µM, compound concentration 1 uM, replicate 2
[11] = 48 h, 10 µM, compound concentration 10 uM, replicate 1
[12] = 48 h, 10 µM, compound concentration 10 uM, replicate 2

SMILES: CCCN1CCC[C@@H]2Cc3n[nH]cc3C[C@H]21.Cl [QUINPIROLE HYDROCHLORIDE]
- Population Apoptotic (%) [1]: 45%
- Population Fragmented Nuclei (%) [1]: 14%
- Population Healthy Nuclei (%) [1]: 65%
- Population Hoechst High Intensity Objects (%) [1]: 2%
- Population Membrane Permeable-Phenotype (%) [1]: 0%
- Population Mitochondria Different-Phenotype (%) [1]: 3%
- Population Mitotic Cells (%) [1]: 54%
- Population Normal (%) [1]: 97%
- Population Pyknosed Nuclei (%) [1]: 20%
- Population Tubulin-Different-Phenotype (%) [1]: 17%
- Total Cell Count [1]: 156
- Population Apoptotic (%) [2]: 52%
- Population Fragmented Nuclei (%) [2]: 22%
- Population Healthy Nuclei (%) [2]: 60%
- Population Hoechst High Intensity Objects (%) [2]: 6%
- Population Membrane Permeable-Phenotype (%) [2]: 7%
- Population Mitochondria Different-Phenotype (%) [2]: 6%
- Population Mitotic Cells (%) [2]: 47%
- Population Normal (%) [2]: 93%
- Population Pyknosed Nuclei (%) [2]: 17%
- Population Tubulin-Different-Phenotype (%) [2]: 50%
- Total Cell Count [2]: 139
- Population Apoptotic (%) [3]: 58%
- Population Fragmented Nuclei (%) [3]: 16%
- Population Healthy Nuclei (%) [3]: 68%
- Population Hoechst High Intensity Objects (%) [3]: 4%
- Population Membrane Permeable-Phenotype (%) [3]: 1%
- Population Mitochondria Different-Phenotype (%) [3]: 6%
- Population Mitotic Cells (%) [3]: 41%
- Population Normal (%) [3]: 95%
- Population Pyknosed Nuclei (%) [3]: 15%
- Population Tubulin-Different-Phenotype (%) [3]: 33%
- Total Cell Count [3]: 115
- Population Apoptotic (%) [4]: 45%
- Population Fragmented Nuclei (%) [4]: 23%
- Population Healthy Nuclei (%) [4]: 59%
- Population Hoechst High Intensity Objects (%) [4]: 2%
- Population Membrane Permeable-Phenotype (%) [4]: 10%
- Population Mitotic Cells (%) [4]: 54%
- Population Normal (%) [4]: 97%
- Population Pyknosed Nuclei (%) [4]: 17%
- Population Tubulin-Different-Phenotype (%) [4]: 55%
- Total Cell Count [4]: 184
- Population Apoptotic (%) [5]: 52%
- Population Fragmented Nuclei (%) [5]: 21%
- Population Healthy Nuclei (%) [5]: 64%
- Population Hoechst High Intensity Objects (%) [5]: 1%
- Population Membrane Permeable-Phenotype (%) [5]: 0%
- Population Mitochondria Different-Phenotype (%) [5]: 2%
- Population Mitotic Cells (%) [5]: 47%
- Population Normal (%) [5]: 98%
- Population Pyknosed Nuclei (%) [5]: 13%
- Population Tubulin-Different-Phenotype (%) [5]: 13%
- Total Cell Count [5]: 172
- Population Apoptotic (%) [6]: 34%
- Population Fragmented Nuclei (%) [6]: 28%
- Population Healthy Nuclei (%) [6]: 53%
- Population Hoechst High Intensity Objects (%) [6]: 2%
- Population Membrane Permeable-Phenotype (%) [6]: 1%
- Population Mitochondria Different-Phenotype (%) [6]: 7%
- Population Mitotic Cells (%) [6]: 65%
- Population Pyknosed Nuclei (%) [6]: 17%
- Population Tubulin-Different-Phenotype (%) [6]: 41%
- Total Cell Count [6]: 150
- Population Apoptotic (%) [7]: 75%
- Population Fragmented Nuclei (%) [7]: 22%
- Population Healthy Nuclei (%) [7]: 67%
- Population Hoechst High Intensity Objects (%) [7]: 2%
- Population Membrane Permeable-Phenotype (%) [7]: 0%
- Population Mitochondria Different-Phenotype (%) [7]: 7%
- Population Mitotic Cells (%) [7]: 25%
- Population Normal (%) [7]: 97%
- Population Pyknosed Nuclei (%) [7]: 10%
- Population Tubulin-Different-Phenotype (%) [7]: 32%
- Total Cell Count [7]: 119
- Population Apoptotic (%) [8]: 55%
- Population Fragmented Nuclei (%) [8]: 38%
- Population Healthy Nuclei (%) [8]: 51%
- Population Hoechst High Intensity Objects (%) [8]: 1%
- Population Membrane Permeable-Phenotype (%) [8]: 7%
- Population Mitochondria Different-Phenotype (%) [8]: 3%
- Population Mitotic Cells (%) [8]: 45%
- Population Normal (%) [8]: 98%
- Population Pyknosed Nuclei (%) [8]: 9%
- Population Tubulin-Different-Phenotype (%) [8]: 39%
- Total Cell Count [8]: 209
- Population Apoptotic (%) [9]: 68%
- Population Fragmented Nuclei (%) [9]: 23%
- Population Healthy Nuclei (%) [9]: 62%
- Population Hoechst High Intensity Objects (%) [9]: 3%
- Population Membrane Permeable-Phenotype (%) [9]: 0%
- Population Mitochondria Different-Phenotype (%) [9]: 3%
- Population Mitotic Cells (%) [9]: 32%
- Population Normal (%) [9]: 96%
- Population Pyknosed Nuclei (%) [9]: 14%
- Population Tubulin-Different-Phenotype (%) [9]: 21%
- Total Cell Count [9]: 175
- Population Apoptotic (%) [10]: 38%
- Population Fragmented Nuclei (%) [10]: 37%
- Population Healthy Nuclei (%) [10]: 53%
- Population Hoechst High Intensity Objects (%) [10]: 1%
- Population Membrane Permeable-Phenotype (%) [10]: 8%
- Population Mitochondria Different-Phenotype (%) [10]: 4%
- Population Mitotic Cells (%) [10]: 61%
- Population Normal (%) [10]: 98%
- Population Pyknosed Nuclei (%) [10]: 8%
- Population Tubulin-Different-Phenotype (%) [10]: 42%
- Total Cell Count [10]: 157
- Population Apoptotic (%) [11]: 53%
- Population Fragmented Nuclei (%) [11]: 23%
- Population Healthy Nuclei (%) [11]: 65%
- Population Hoechst High Intensity Objects (%) [11]: 1%
- Population Membrane Permeable-Phenotype (%) [11]: 2%
- Population Mitochondria Different-Phenotype (%) [11]: 6%
- Population Mitotic Cells (%) [11]: 46%
- Population Normal (%) [11]: 98%
- Population Pyknosed Nuclei (%) [11]: 11%
- Population Tubulin-Different-Phenotype (%) [11]: 31%
- Total Cell Count [11]: 119
- Population Apoptotic (%) [12]: 46%
- Population Fragmented Nuclei (%) [12]: 43%
- Population Healthy Nuclei (%) [12]: 48%
- Population Hoechst High Intensity Objects (%) [12]: 3%
- Population Mitochondria Different-Phenotype (%) [12]: 4%
- Population Mitotic Cells (%) [12]: 53%
- Population Normal (%) [12]: 96%
- Population Pyknosed Nuclei (%) [12]: 8%
- Population Tubulin-Different-Phenotype (%) [12]: 48%
- Total Cell Count [12]: 192
